Laboratory results reported in ChEMBL document CHEMBL2417436, “Synthesis and biological effects of novel 2-amino-3-(4-chlorobenzoyl)-4-substituted thiophenes as allosteric enhancers of the A1 adenosine receptor” (Eur J Med Chem, 2013).

Legend:
[1] = target: T1, Adenosine receptor A1 (Homo sapiens) (UniProt P30542); experiment: Allosteric enhancement of human adenosine A1 receptor expressed in CHO cells assessed as increase of CCPA Ki at 10 uM after 90 mins by [3H]DPCPX radioligand binding assay; assay type: cell-based
T1 sequence (whole entry): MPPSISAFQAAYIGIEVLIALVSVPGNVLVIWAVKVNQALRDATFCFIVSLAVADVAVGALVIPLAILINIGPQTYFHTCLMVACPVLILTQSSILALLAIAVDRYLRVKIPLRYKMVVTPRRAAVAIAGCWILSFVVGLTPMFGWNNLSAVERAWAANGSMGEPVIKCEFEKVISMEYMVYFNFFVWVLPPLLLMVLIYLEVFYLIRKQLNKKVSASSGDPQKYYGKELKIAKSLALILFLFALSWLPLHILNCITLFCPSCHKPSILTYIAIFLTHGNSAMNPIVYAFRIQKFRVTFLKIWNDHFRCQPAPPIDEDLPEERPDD
Method in brief: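 hA1CHO membranes (50 mM Tris-HCl, pH 7.4, adenosine deaminase-treated). [3H]DPCPX 1 nM competed by CCPA (0.01 nM–1 μM) with or without test compound at 10 μM. Triplicate, 90 min at 25 °C. Nonspecific binding taken with 1 μM DPCPX. Filtration, then scintillation counting. Ki by Cheng–Prusoff. Shift = Ki(CCPA)/Ki(CCPA+enhancer). Mean ± SEM, n=3.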

[2] = target: T1, Adenosine receptor A1 (Homo sapiens); experiment: Allosteric enhancement of human adenosine A1 receptor expressed in CHO cells assessed as increase of [3H]CCPA Bmax at 10 uM after 90 mins; assay type: cell-based
Method in brief: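 Saturation of [3H]CCPA (0.05–20 nM) on hA1CHO membranes in 50 mM Tris-HCl, pH 7.4, with or without compound at final 10 μM. Triplicate, 25 °C, 90 min. Nonspecific binding defined with 1 μM R-PIA. Filter-bound radioactivity counted. KD and Bmax fitted by weighted nonlinear least squares; Bmax shift versus control. Mean ± SEM, n=3.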

[3] = target: Adenosine receptor A2a (Homo sapiens) (UniProt P29274); experiment: Displacement of [3H]ZM 241385 from human adenosine A2A receptor expressed in CHO cells at 10 uM after 60 mins by scintillation counting; assay type: cell-based
Adenosine receptor A2a (Homo sapiens), sequence (P29274 whole entry): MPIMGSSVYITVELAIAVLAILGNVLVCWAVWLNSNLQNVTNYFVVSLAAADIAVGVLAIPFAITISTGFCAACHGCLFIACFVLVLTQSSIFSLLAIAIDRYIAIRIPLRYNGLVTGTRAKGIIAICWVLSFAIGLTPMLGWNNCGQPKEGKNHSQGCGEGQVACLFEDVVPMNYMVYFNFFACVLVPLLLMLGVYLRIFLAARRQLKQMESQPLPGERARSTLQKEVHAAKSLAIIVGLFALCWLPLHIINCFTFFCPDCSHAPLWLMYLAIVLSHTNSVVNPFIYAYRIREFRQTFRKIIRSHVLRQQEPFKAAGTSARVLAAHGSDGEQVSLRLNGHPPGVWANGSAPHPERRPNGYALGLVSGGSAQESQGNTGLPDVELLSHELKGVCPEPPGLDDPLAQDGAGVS
Method in brief: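 hA2ACHO membranes in 50 mM Tris HCl, 10 mM MgCl2, pH 7.4, 4 °C for 60 min. [3H]ZM 241385 given as 1 nM in methods and 2 nM in table footnote. Compound at 10 μM from 100-fold DMSO stock, 1% DMSO final. Nonspecific binding with 1 μM ZM 241385. Filtration and scintillation counting. Percent inhibition of control specific binding, ±SEM, n=3.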

[4] = target: T1, Adenosine receptor A1 (Homo sapiens); experiment: Allosteric enhancement of human adenosine A1 receptor expressed in CHO cells assessed as inhibition of CCPA-induced cAMP production at 100 nM after 10 mins; assay type: functional, cell-based
Method in brief: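 Intact hA1CHO cells (10⁶/mL) in phosphate buffer with adenosine deaminase 1.0 IU/mL and Ro 20-1724 0.5 mM, preincubated 10 min at 37 °C. Compound 100 nM plus CCPA 1 pM added for 10 min, then forskolin 1 μM for 5 min. Stopped with cold 6% TCA, ether-extracted. cAMP measured by [3H]-cAMP competition with adrenal binding protein (4 °C, 150 min). pmol/10⁶ cells, mean ± SEM of three.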

[5] = target: T1, Adenosine receptor A1 (Homo sapiens); experiment: Allosteric enhancement of human adenosine A1 receptor expressed in CHO cells assessed as inhibition of forskolin-induced cAMP production at 10 uM after 10 mins; assay type: functional, cell-based
Method in brief: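 Whole hA1CHO cells (10⁶/mL) preincubated 10 min at 37 °C in phosphate buffer with adenosine deaminase (1.0 IU/mL) and Ro 20-1724 (0.5 mM). Compound alone at 10 μM for a further 10 min; forskolin 1 μM for 5 min. TCA stop, ether extraction, cAMP by [3H]-cAMP protein-binding competition assay. Expressed as pmol/10⁶ cells; mean ± SEM, three experiments.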

[6] = target: T1, Adenosine receptor A1 (Homo sapiens); experiment: Displacement of [3H]DPCPX from human adenosine A1 receptor expressed in CHO cells at 10 uM after 120 mins by scintillation counting
[7] = target: T2, Adenosine receptor A3 (Homo sapiens) (UniProt P0DMS8); experiment: Displacement of [3H]MRE-3008-F20 from human adenosine A3 receptor expressed in CHO cells at 10 uM after 120 mins by scintillation counting
T2 sequence (whole entry): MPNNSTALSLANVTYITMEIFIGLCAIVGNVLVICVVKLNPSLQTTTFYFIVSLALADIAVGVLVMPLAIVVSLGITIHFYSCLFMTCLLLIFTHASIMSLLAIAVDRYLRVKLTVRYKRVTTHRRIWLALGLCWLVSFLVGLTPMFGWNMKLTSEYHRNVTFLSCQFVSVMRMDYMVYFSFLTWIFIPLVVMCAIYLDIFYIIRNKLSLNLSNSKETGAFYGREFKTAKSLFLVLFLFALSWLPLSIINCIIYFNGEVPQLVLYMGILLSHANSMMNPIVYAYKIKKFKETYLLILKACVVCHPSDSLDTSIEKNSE

fold change (FC) [1] | fold change (FC) [2] | inhibition [3] | inhibition [4] | inhibition [5] | inhibition [6] | inhibition [7] | SMILES
2.2 | 2.5 | 0% | 21% | 22% | 8% | 12% | CN(Cc1csc(N)c1C(=O)c1ccc(Cl)cc1)c1ccc(Cl)cc1
1.1 | 1.1 | 1% | 12% | 5% | 1% | 5% | CCCCN(C)Cc1c(-c2ccccc2)sc(N)c1C(=O)c1ccc(Cl)cc1
4.7 | 5.1 | 1% | 43% | 45% | 1% | 5% | Nc1scc(CN2CCC3(CC2)Oc2ccccc2O3)c1C(=O)c1ccc(Cl)cc1
1.4 | 1.5 | 1% | 14% | 12% | 1% | 3% | CC(C)N(Cc1c(Br)sc(N)c1C(=O)c1ccc(Cl)cc1)C(C)C
2.5 | 3.1 | 1% | 29% | 28% | 1% | 11% | CCCN(CCC)Cc1c(-c2ccccc2)sc(N)c1C(=O)c1ccc(Cl)cc1
2.8 | 3.2 | 0% | 31% | 29% | 3% | 4% | CN(Cc1csc(N)c1C(=O)c1ccc(Cl)cc1)c1ccc(C(F)(F)F)cc1
1.9 | 2.3 | 0% | 18% | 19% | 0% | 11% | CCN(Cc1csc(N)c1C(=O)c1ccc(Cl)cc1)c1ccccc1
6.3 | 6.5 | 1% | 52% | 56% | 1% | 7% | Nc1scc(CN2CCC3(CC2)Oc2cccc(F)c2O3)c1C(=O)c1ccc(Cl)cc1
4 | 4.4 | 1% | 40% | 42% | 1% | 7% | CN(Cc1ccccc1)Cc1csc(N)c1C(=O)c1ccc(Cl)cc1
3.2 | 3.5 | 1% | 28% | 31% | 6% | 7% | Nc1sc(-c2ccccc2)c(CN(C2CCCCC2)C2CCCCC2)c1C(=O)c1ccc(Cl)cc1
1 | 1 | 0% | 14% | 4% | 1% | 3% | CC(C)N(Cc1csc(N)c1C(=O)c1ccc(Cl)cc1)C(C)C
1.1 | 1.2 | 1% | 13% | 8% | 2% | 1% | Nc1scc(CN2CCc3[nH]c4ccc(Cl)cc4c3C2)c1C(=O)c1ccc(Cl)cc1
1.1 | 1.1 | 3% | 11% | 4% | 1% | 6% | CN(Cc1ccccc1)Cc1c(-c2ccccc2)sc(N)c1C(=O)c1ccc(Cl)cc1
6.6 | 7.5 | 0% | 62% | 66% | 3% | 3% | Nc1scc(CN2CCn3c(cc4ccccc43)C2)c1C(=O)c1ccc(Cl)cc1
3.7 | 4.8 | 0% | 41% | 43% | 1% | 6% | COc1ccc2c(c1)cc1n2CCN(Cc2csc(N)c2C(=O)c2ccc(Cl)cc2)C1
7.6 | 8.1 | 3% | 72% | 71% | 0% | 5% | Nc1scc(CN2CCN3c4ccccc4CC3C2)c1C(=O)c1ccc(Cl)cc1 (stereo unspecified)
3.9 | 4.2 | 1% | 34% | 36% | 3% | 5% | C=CCN(CC=C)Cc1c(-c2ccccc2)sc(N)c1C(=O)c1ccc(Cl)cc1
2.4 | 2.8 | 5% | 27% | 25% | 1% | 9% | CCN(CC)Cc1c(-c2ccccc2)sc(N)c1C(=O)c1ccc(Cl)cc1
